Experimental data from ChEMBL document CHEMBL4373651, “Indole compounds with N-ethyl morpholine moieties as CB2 receptor agonists for anti-inflammatory management of pain: synthesis and biological evaluation” (Medchemcomm, 2019).
Active and inactive are the calls of the source.

What was measured:
Cannabinoid receptor 2 = Cannabinoid receptor 2 (Homo sapiens, UniProt P34972); assay: Agonist activity at human CB2 receptor expressed in CHO cells coexpressing Galpha16 assessed as reduction in forsklin-induced cAMP production incubated for 30 mins by cAMP Hunter assay based […] analysis; format: functional, cell-based
Sequence of Cannabinoid receptor 2 (P34972 whole entry, the tested form may be a part): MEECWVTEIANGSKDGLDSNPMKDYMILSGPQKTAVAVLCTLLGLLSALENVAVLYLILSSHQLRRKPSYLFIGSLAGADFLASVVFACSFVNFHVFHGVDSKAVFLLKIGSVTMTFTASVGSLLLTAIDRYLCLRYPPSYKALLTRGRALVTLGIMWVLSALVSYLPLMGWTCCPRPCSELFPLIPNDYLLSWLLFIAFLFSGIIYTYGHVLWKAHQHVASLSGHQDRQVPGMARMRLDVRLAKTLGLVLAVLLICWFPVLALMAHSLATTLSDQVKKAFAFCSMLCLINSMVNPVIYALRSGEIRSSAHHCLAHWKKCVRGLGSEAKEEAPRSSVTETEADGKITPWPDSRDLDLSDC
Method in brief: (§1)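 CHO cells expressing human CB1 or CB2 with Gα16, seeded overnight at 37 °C. Test compounds in stimulation buffer with 1 mM IBMX, 0.25% BSA and forskolin, 30 min at 37 °C. Cells lysed, cAMP read by enzyme fragment complementation chemiluminescence kit. Triplicate per dilution. Efficacy relative to CP-55940 reference run twice per plate. EC50 from means.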

Cannabinoid receptor 1 = Cannabinoid receptor 1 (Homo sapiens, UniProt P21554); assay: Agonist activity at human CB1 receptor expressed in CHO cells coexpressing Galpha16 assessed as reduction in forsklin-induced cAMP production incubated for 30 mins by cAMP Hunter assay based […] analysis; format: cell-based; method in brief: as §1
Sequence of Cannabinoid receptor 1 (P21554 whole entry): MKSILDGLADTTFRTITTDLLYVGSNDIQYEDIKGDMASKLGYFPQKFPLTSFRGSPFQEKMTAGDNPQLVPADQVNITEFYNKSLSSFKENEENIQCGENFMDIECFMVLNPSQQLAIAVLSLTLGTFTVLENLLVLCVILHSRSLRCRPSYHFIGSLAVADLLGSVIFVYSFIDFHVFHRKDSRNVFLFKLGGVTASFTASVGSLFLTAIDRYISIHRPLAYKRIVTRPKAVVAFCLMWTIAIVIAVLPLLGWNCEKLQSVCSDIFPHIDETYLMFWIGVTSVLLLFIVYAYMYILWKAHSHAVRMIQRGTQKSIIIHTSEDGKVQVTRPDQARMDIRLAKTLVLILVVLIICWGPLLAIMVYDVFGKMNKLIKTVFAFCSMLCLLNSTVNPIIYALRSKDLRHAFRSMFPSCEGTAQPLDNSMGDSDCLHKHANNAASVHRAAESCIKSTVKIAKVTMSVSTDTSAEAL

[1] = Selectivity ratio of EC50 for human CB1 receptor expressed in CHO cells coexpressing Galpha16 to EC50 for human CB2 receptor expressed in CHO cells coexpressing Galpha16
Method in brief: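 Ratio of EC50 values from the CB1 and CB2 cAMP assays in CHO-Gα16 cells: 30 min compound exposure at 37 °C with 1 mM IBMX and forskolin, chemiluminescent cAMP read-out, triplicates.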

Rattus norvegicus [2] = assay: (§2) Antiinflammatory hyperalgesic activity against complete freund's adjuvant-induced mechanical hyperalgesic Sprague-Dawley rat model assessed as decrease in IL-1 beta production in paw skin at 10 mg/kg, ip pretreated with CFA for 24 hrs followed by compound administration and measured after 1 hr by ELISA relative to control; format: functional
Method in brief: (§3)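 Male Sprague-Dawley rats, 180–200 g, isoflurane anaesthesia. Left hind paw given intraplantar 50% CFA (50 µL in 0.9% saline), or saline. At 24 h, single i.p. dose of drug, antagonist, combination or vehicle (2 mL kg-1). 1 h after dosing, paw skin taken and homogenised in ice-cold buffer with protease inhibitor, then centrifuged. IL-1β, IL-6 and TNF-α in supernatant by ELISA. n = 6, one-way ANOVA with Tukey test.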

Rattus norvegicus [3] = assay: as §2, with “reduction” for “decrease”, “0.1” for “10”, “ELISA” for “ELISA relative to control”; format: functional, organism-based; method in brief: as §3
Rattus norvegicus [4] = assay: as §2, with “compound and 0.5 mg/kg CB1 receptor antagonist, AM281” for “compound”, “ELISA” for “ELISA relative to control”; format: functional, organism-based; method in brief: as §3
Rattus norvegicus [5] = assay: as §2, with “reduction” for “decrease”, “TNF-alpha” for “IL-1 beta”, “0.1” for “10”, “ELISA” for “ELISA relative to control”; format: functional, organism-based; method in brief: as §3
Rattus norvegicus [6] = assay: as §2, with “TNF-alpha” for “IL-1 beta”, “compound and 0.5 mg/kg CB1 receptor antagonist, AM281” for “compound”, “ELISA” for “ELISA relative to control”; format: functional, organism-based; method in brief: as §3
Rattus norvegicus [7] = assay: as §2, with “IL-6” for “IL-1 beta”; format: functional; method in brief: as §3
Rattus norvegicus [8] = assay: (§4) Antiinflammatory hyperalgesic activity against complete freund's adjuvant-induced mechanical hyperalgesic Sprague-Dawley rat model assessed as increase in paw withdraw latency at 10 mg/kg, ip pretreated with CFA for 24 hrs followed by compound and 0.5 mg/kg CB1 receptor antagonist, AM281 administration by analgesiometer analysis; format: functional, organism-based
Method in brief: (§5)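 Male Sprague-Dawley rats, 180–200 g. Baseline mechanical paw withdrawal threshold taken with analgesiometer pressure on left hind paw, cut-off 250 g, endpoint complete withdrawal. Intraplantar 50% CFA (50 µL in 0.9% saline) under isoflurane. At 24 h, pre-drug threshold, then single i.p. dose of 0.0025–10 mg kg-1, antagonist combination or vehicle (2 mL kg-1). Thresholds read 1–24 h after dosing. % reversal = (post − pre)/(baseline − pre) × 100.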

Rattus norvegicus [9] = assay: Antiinflammatory hyperalgesic activity against ip dosed complete freund's adjuvant-induced mechanical hyperalgesic Sprague-Dawley rat model assessed as decrease in TNF-alpha production in paw skin pretreated with CFA for 24 hrs followed by compound administration and measured after 1 hr by ELISA; format: functional, organism-based; method in brief: as §3
Rattus norvegicus [10] = assay: as §2, with “TNF alpha” for “IL-1 beta”; format: functional; method in brief: as §3
Rattus norvegicus [11] = assay: as §2, with “reduction” for “decrease”, “IL-6” for “IL-1 beta”, “compound and 1 mg/kg CB2 receptor antagonist, SR144528” for “compound”, “ELISA” for “ELISA relative to control”; format: functional, organism-based; method in brief: as §3
Rattus norvegicus [12] = assay: (§6) Antiinflammatory hyperalgesic activity against complete freund's adjuvant-induced mechanical hyperalgesic Sprague-Dawley rat model assessed as increase in paw withdraw latency at 0.0025 to 10 mg/kg, ip pretreated with CFA for 24 hrs followed by compound administration and measured at 1 hr to 12 hrs by analgesiometer analysis; format: functional, organism-based; method in brief: as §5
Rattus norvegicus [13] = assay: as §4, with “as” for “as increase in”, “1” for “0.5”, “CB2” for “CB1”, “SR144528” for “AM281”; format: functional, organism-based; method in brief: as §5
Rattus norvegicus [14] = assay: as §6, with “as” for “as increase in”, “24” for “1 hr to 12”; format: functional, organism-based; method in brief: as §5
Rattus norvegicus [15] = assay: (§7) Antiinflammatory hyperalgesic activity against ip dosed complete freund's adjuvant-induced mechanical hyperalgesic Sprague-Dawley rat model assessed as decrease in IL-6 production in paw skin pretreated with CFA for 24 hrs followed by compound administration and measured after 1 hr by ELISA; format: functional, organism-based; method in brief: as §3
Rattus norvegicus [16] = assay: as §2, with “reduction” for “decrease”, “compound and 1 mg/kg CB2 receptor antagonist, SR144528” for “compound”, “ELISA” for “ELISA relative to control”; format: functional, organism-based; method in brief: as §3
Rattus norvegicus [17] = assay: Antiinflammatory hyperalgesic activity against ip dosed complete freund's adjuvant-induced mechanical hyperalgesic Sprague-Dawley rat model assessed as increase in […] pretreated with CFA for 24 hrs followed by compound administration and measured at 1 hr by analgesiometer analysis; format: functional; method in brief: as §5
Rattus norvegicus [18] = assay: as §7, with “against” for “against ip dosed”, “skin at 10 mg/kg, ip” for “skin”, “compound and 0.5 mg/kg CB1 receptor antagonist, AM281” for “compound”; format: functional, organism-based; method in brief: as §3
Rattus norvegicus [19] = assay: (§8) Antiinflammatory hyperalgesic activity against complete freund's adjuvant-induced mechanical hyperalgesic Sprague-Dawley rat model assessed as reduction in IL-6 production in paw skin at 0.1 mg/kg, ip pretreated with CFA for 24 hrs followed by compound administration and measured after 1 hr by ELISA; format: functional, organism-based; method in brief: as §3
Rattus norvegicus [20] = assay: Antiinflammatory hyperalgesic activity against ip dosed complete freund's adjuvant-induced mechanical hyperalgesic Sprague-Dawley rat model assessed as decrease in IL-1 beta production in paw skin pretreated with CFA for 24 hrs followed by compound administration and measured after 1 hr by ELISA; format: functional, organism-based; method in brief: as §3
Rattus norvegicus [21] = assay: as §8, with “TNF-alpha” for “IL-6”, “10” for “0.1”, “compound and 1 mg/kg CB2 receptor antagonist, SR144528” for “compound”; format: functional, organism-based; method in brief: as §3
Rattus norvegicus [22] = assay: Antiinflammatory hyperalgesic activity against complete freund's adjuvant-induced mechanical hyperalgesic Sprague-Dawley rat model assessed as paw withdraw latency at 10 mg/kg, ip pretreated with CFA for 24 hrs followed by compound administration and measured at 24 hrs by analgesiometer analysis; format: functional, organism-based; method in brief: as §5
Rattus norvegicus [23] = assay: as §6, with “at” for “at 0.0025 to”, “9” for “12”; format: functional, organism-based; method in brief: as §5

Cc1c(CC(=O)NC2CCCC2)c2cc(F)ccc2n1CCN1CCOCC1
EC50 (Cannabinoid receptor 2; read-out: EC50): 0.476 µM
EC50 (Cannabinoid receptor 1; cho): Not Active
Ratio EC50 [1]: >1000

Cc1c(CC(=O)NCC2CC2)c2cc(Cl)ccc2n1CCN1CCOCC1
EC50 (Cannabinoid receptor 2; read-out: EC50): 0.594 µM
EC50 (Cannabinoid receptor 1; cho): Not Active
Ratio EC50 [1]: >1000

Cc1c(CCN2CCOCC2)c2cc(Br)ccc2n1C(=O)c1cccc(Cl)c1Cl
EC50 (Cannabinoid receptor 2; read-out: EC50): 0.0523 µM
EC50 (Cannabinoid receptor 1; read-out: EC50): > 100 µM
Ratio EC50 [1]: >1000

Cc1c(CCN2CCOCC2)c2cc(F)ccc2n1CC(=O)NC1CCCC1
EC50 (Cannabinoid receptor 2; read-out: EC50): 5.5 µM
EC50 (Cannabinoid receptor 1; cho): Not Active

Cc1c(CCN2CCOCC2)c2cc(Br)ccc2n1CC(=O)NC1CCCC1
EC50 (Cannabinoid receptor 2; read-out: EC50): 20.2 µM
EC50 (Cannabinoid receptor 1; cho): Not Active

Cc1c(CCN2CCOCC2)c2cc(F)ccc2n1CC(=O)NC1CCCCC1
EC50 (Cannabinoid receptor 2; cho): Not Active
EC50 (Cannabinoid receptor 1; cho): Not Active

Cc1c(CC(=O)NC2CCCCC2)c2cc(F)ccc2n1CCN1CCOCC1
EC50 (Cannabinoid receptor 2; read-out: EC50): > 100 µM
EC50 (Cannabinoid receptor 1; cho): Not Active

Cc1c(CC(=O)NC2CC2)c2cc(Cl)ccc2n1CCN1CCOCC1
EC50 (Cannabinoid receptor 2; read-out: EC50): 1.2 µM
EC50 (Cannabinoid receptor 1; cho): Not Active

Cc1c(CCN2CCOCC2)c2cc(F)ccc2n1C(=O)c1cccc(Cl)c1Cl
fold change (FC) (Rattus norvegicus [2]): 1.3
Activity (Rattus norvegicus [3]): inactive
inhibition (Rattus norvegicus [4]): Active
Activity (Rattus norvegicus [5]): inactive
inhibition (Rattus norvegicus [6]): Active
fold change (FC) (Rattus norvegicus [7]): 1.9
Activity (Rattus norvegicus [8]): Active
inhibition (Rattus norvegicus [9]): Dose-dependent effect
fold change (FC) (Rattus norvegicus [10]): 1.1
Activity (Rattus norvegicus [11]): inactive
EC50 (Cannabinoid receptor 2; read-out: EC50): 0.0189 µM
Activity (Rattus norvegicus [12]): Active
Activity (Rattus norvegicus [13]): inactive
Activity (Rattus norvegicus [14]): inactive
inhibition (Rattus norvegicus [15]): Dose-dependent effect
Activity (Rattus norvegicus [16]): inactive
Activity (Rattus norvegicus [17]): Dose-dependent effect
ED50 (Rattus norvegicus [17]): 1.1 mg/kg
inhibition (Rattus norvegicus [18]): Active
EC50 (Cannabinoid receptor 1; read-out: EC50): 29.2 µM
Activity (Rattus norvegicus [19]): inactive
inhibition (Rattus norvegicus [20]): Dose-dependent effect
Ratio EC50 [1]: >1000
Activity (Rattus norvegicus [21]): inactive

COc1ccc2c(c1)c(CC(=O)NC1CCCC1)c(C)n2CCN1CCOCC1
EC50 (Cannabinoid receptor 2; cho): Not Active
EC50 (Cannabinoid receptor 1; cho): Not Active

Cc1c(CC(=O)NCc2ccc3c(c2)OCO3)c2cc(Cl)ccc2n1CCN1CCOCC1
EC50 (Cannabinoid receptor 2; cho): Not Active
EC50 (Cannabinoid receptor 1; cho): Not Active

Cc1c(CCN2CCOCC2)c2cc(Br)ccc2n1CC(=O)N1CCCC1
EC50 (Cannabinoid receptor 2; cho): Not Active
EC50 (Cannabinoid receptor 1; cho): Not Active

COc1ccc2c(c1)c(CC(=O)NC1CC1)c(C)n2CCN1CCOCC1
EC50 (Cannabinoid receptor 2; cho): Not Active
EC50 (Cannabinoid receptor 1; cho): Not Active

COc1ccc2c(c1)c(CCN1CCOCC1)c(C)n2CC(=O)N1CCCC1
EC50 (Cannabinoid receptor 2; read-out: EC50): > 100 µM
EC50 (Cannabinoid receptor 1; cho): Not Active

COc1ccc2c(c1)c(CCN1CCOCC1)c(C)n2C(=O)N1CCCC1
EC50 (Cannabinoid receptor 2; read-out: EC50): 26.4 µM
EC50 (Cannabinoid receptor 1; cho): Not Active

Cc1c(CCN2CCOCC2)c2cc(F)ccc2n1CC(=O)N1CCCC1
EC50 (Cannabinoid receptor 2; cho): Not Active
EC50 (Cannabinoid receptor 1; cho): Not Active

COc1ccc2c(c1)c(CCN1CCOCC1)c(C)n2CC(=O)NCc1ccc2c(c1)OCO2
EC50 (Cannabinoid receptor 2; read-out: EC50): 28.1 µM
EC50 (Cannabinoid receptor 1; cho): Not Active

Cc1c(CCN2CCOCC2)c2cc(Cl)ccc2n1C(=O)N1CCCC1
EC50 (Cannabinoid receptor 2; cho): Not Active
EC50 (Cannabinoid receptor 1; cho): Not Active

Cc1c(CCN2CCOCC2)c2cc(F)ccc2n1CC(=O)NC1CC1
EC50 (Cannabinoid receptor 2; read-out: EC50): 3.9 µM
EC50 (Cannabinoid receptor 1; cho): Not Active

Cc1c(CCN2CCOCC2)c2cc(Cl)ccc2n1C(=O)c1cccc(Cl)c1Cl
EC50 (Cannabinoid receptor 2; read-out: EC50): 0.117 µM
EC50 (Cannabinoid receptor 1; read-out: EC50): 79.8 µM
Ratio EC50 [1]: >1000

Cc1c(CCN2CCOCC2)c2cc(Br)ccc2n1CC(=O)NCC1CC1
EC50 (Cannabinoid receptor 2; read-out: EC50): 5.4 µM
EC50 (Cannabinoid receptor 1; cho): Not Active

Cc1c(CC(=O)NC2CCCCC2)c2cc(Cl)ccc2n1CCN1CCOCC1
EC50 (Cannabinoid receptor 2; read-out: EC50): > 100 µM
EC50 (Cannabinoid receptor 1; cho): Not Active

COc1ccc2c(c1)c(CCN1CCOCC1)c(C)n2CC(=O)NC1CCCCC1
EC50 (Cannabinoid receptor 2; read-out: EC50): 11.6 µM
EC50 (Cannabinoid receptor 1; cho): Not Active

COc1ccc2c(c1)c(CC(=O)NC1CCCCC1)c(C)n2CCN1CCOCC1
EC50 (Cannabinoid receptor 2; read-out: EC50): > 100 µM
EC50 (Cannabinoid receptor 1; cho): Not Active

COc1ccc2c(c1)c(CCN1CCOCC1)c(C)n2C(=O)c1cccc(Cl)c1Cl
fold change (FC) (Rattus norvegicus [2]): 1.4
Activity (Rattus norvegicus [22]): inactive
fold change (FC) (Rattus norvegicus [7]): 2.5
fold change (FC) (Rattus norvegicus [10]): 1.6
Activity (Rattus norvegicus [23]): Active
EC50 (Cannabinoid receptor 2; read-out: EC50): 0.0507 µM
EC50 (Cannabinoid receptor 1; read-out: EC50): 16.1 µM
Ratio EC50 [1]: >1000

Cc1c(CCN2CCOCC2)c2cc(Cl)ccc2n1CC(=O)N1CCCCC1
EC50 (Cannabinoid receptor 2; cho): Not Active
EC50 (Cannabinoid receptor 1; cho): Not Active
